Type in all cases: functional
For assay [1], the system named is Rattus norvegicus. Briefly: Percent change in high-density lipoprotein cholesterol in hypercholesterolemic rats dosed at 100 mg/kg/day for 8 days.
The subject of assay [2] is Rattus norvegicus. Description: Percent change in triglycerides in hypercholesterolemic rats at a dose of 100 mg/kg/day for 8 days.
Assay [3] relates to Rattus norvegicus. Briefly: Percent change in total plasma cholesterol in hypercholesterolemic rats dosed at 100 mg/kg/day for 8 days.
Assay [4] concerns Rattus norvegicus. Description: Percent change in high-density lipoprotein cholesterol following oral administration of compound in normal chow-fed rats at 100 mg/kg/day for 4 days. In a few lines:
(§1)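 Chow-fed male Sprague–Dawley CD rats, 60–80 g, gavaged 100 mg/kg/day for 4 days in 1.3% Tween 80/0.25% CMC. Fasted overnight, bled 24 h after the last dose. Total cholesterol and glycerol-blanked triglycerides read enzymatically; lipoproteins by FPLC with cholesterol per fraction. % change versus control; six per group, p < 0.05.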

Assay [5] deals with Rattus norvegicus. Briefly: Percent change in total plasma cholesterol following oral administration of compound in normal chow-fed rats at 100 mg/kg/day for 4 days. In a few lines: as §1
The test system of assay [6] is Rattus norvegicus. Briefly: Percent change in triglycerides following oral administration of compound in normal chow-fed rats at 100 mg/kg/day for 4 days. An outline of the steps:
as §1

In assay [7] the test system is Rattus norvegicus. Briefly: Percent change in low-density lipoprotein cholesterol following oral administration of compound in normal chow-fed rats at 100 mg/kg/day for 4 days. An outline of the steps: as §1
For assay [8], the system named is Rattus norvegicus. Description: Percent change in very low-density lipoprotein cholesterol following oral administration of compound in normal chow-fed rats at 100 mg/kg/day for 4 days. An outline of the steps: as §1

For the compound `Cc1ccc(Cl)cc1N1C(=O)C(=O)N(C)C1=S`, the values for the Change in the assay with Rattus norvegicus [1], with Rattus norvegicus [2] and in the assay with Rattus norvegicus [3] were 196%, -26% and 44%, respectively.

On to `Cc1cccc(Cl)c1N1C(=O)CN(c2ccccc2)C1=S`, for which the Change in the assay with Rattus norvegicus [1] turned out to be 39%; with Rattus norvegicus [2], 16%; in the assay with Rattus norvegicus [3] it was 2.2%.

Take `CON1CC(=O)N(c2cc(Cl)ccc2C)C1=S`: the Change in the assay on Rattus norvegicus [4] is 102.4%; in the assay with Rattus norvegicus [5] it was 134.4%; in the assay on Rattus norvegicus [1] it was 160%; with Rattus norvegicus [2], -62%; in the assay on Rattus norvegicus [3] it was 41%; in the assay with Rattus norvegicus [6], -10.8%. Moreover, the results for the Change in the assay with Rattus norvegicus [7] and with Rattus norvegicus [8] were 87.5% and 249.5%, respectively.

On to `CCN1CC(=O)N(c2c(Cl)cccc2Cl)C1=S`, for which the Change in the assay on Rattus norvegicus [4] is given as 60.2%; in the assay with Rattus norvegicus [5], 57%; in the assay on Rattus norvegicus [1] it was 142%; in the assay with Rattus norvegicus [2], -37%; in the assay with Rattus norvegicus [3] it was 53.4%; with Rattus norvegicus [6], -35.8%. Also, the Change stood at 6.8% in the assay with Rattus norvegicus [7] and 0% in the assay on Rattus norvegicus [8].

With `CCCCN1CC(=O)N(c2c(C)cccc2Cl)C1=S`, the Change is 53% in the assay on Rattus norvegicus [1], -38% in the assay on Rattus norvegicus [2] and 30% in the assay on Rattus norvegicus [3].

In the case of `C#CCN1CC(=O)N(c2c(C)cccc2C)C1=S`, the Change in the assay on Rattus norvegicus [4] is 85.1%; in the assay with Rattus norvegicus [5], 98%; in the assay on Rattus norvegicus [1] it was 325%; in the assay with Rattus norvegicus [2] it was 0%; with Rattus norvegicus [3] it was -15%; in the assay on Rattus norvegicus [6], -48.5%. Further, the values for the Change with Rattus norvegicus [7] and in the assay on Rattus norvegicus [8] were 27.9% and -23%, respectively.

In the case of `CN1CC(=O)N(CCc2ccc(Cl)cc2)C1=S`, the Change with Rattus norvegicus [1] was -15.5%; in the assay on Rattus norvegicus [2], 24%; with Rattus norvegicus [3], -10.2%.

Consider `CCN1CC(=O)N(c2cc(F)ccc2C)C1=S`, for which the Change in the assay with Rattus norvegicus [4] is listed as 102.4%; in the assay on Rattus norvegicus [5], 95.2%; with Rattus norvegicus [1] it was 112%; with Rattus norvegicus [2], -36%; with Rattus norvegicus [3] it was 35%; in the assay with Rattus norvegicus [6] it was -6.3%. Besides, the Change in the assay on Rattus norvegicus [7] came to 14%; with Rattus norvegicus [8], 131.6%.

As to `O=C1CN(Cc2ccccc2)C(=S)N1c1c(Cl)cccc1Cl`, the Change with Rattus norvegicus [1] is listed as -2.2%; in the assay with Rattus norvegicus [2], -54%; in the assay with Rattus norvegicus [3], 25.3%.

`CCN1CCC(=O)N(c2ccccc2F)C1=S`: the Change in the assay with Rattus norvegicus [4] was 55.3%; in the assay on Rattus norvegicus [5], 48.7%; in the assay on Rattus norvegicus [1], 72%; in the assay on Rattus norvegicus [2] it was -26%; in the assay with Rattus norvegicus [3], 21%; with Rattus norvegicus [6], -4%. For the same compound, the values for the Change in the assay on Rattus norvegicus [7] and with Rattus norvegicus [8] were -4% and 20.1%, respectively.

Regarding `CCc1cccc(C(C)C)c1N1C(=O)CCN(CC)C1=S`, the Change in the assay with Rattus norvegicus [1] was 34%; in the assay with Rattus norvegicus [2], -11%; in the assay on Rattus norvegicus [3], 2%.

With `CN1CC(=O)N(c2cccnc2)C1=S`, the Change was 29% in the assay with Rattus norvegicus [1], 150% in the assay with Rattus norvegicus [2] and -11.4% in the assay on Rattus norvegicus [3].

In the case of `CCN1C(=S)N(c2c(Cl)cccc2Cl)C(=O)C1(C)C`, the Change with Rattus norvegicus [1] is -18%; in the assay on Rattus norvegicus [2], -19%; with Rattus norvegicus [3], -16%.

Consider `CCN1C(=S)N(c2c(C)cccc2C)C(=O)C1(C)C`, for which the values for the Change in the assay with Rattus norvegicus [1], with Rattus norvegicus [2] and in the assay on Rattus norvegicus [3] were -2%, 17% and 13%, respectively.

As for `CCN1CC(=O)N(c2cc(Cl)ccc2C)C(=S)C1`, the Change with Rattus norvegicus [1] is reported as 10%; in the assay on Rattus norvegicus [2], -27%; with Rattus norvegicus [3], 28%.

In the case of `CCN1C(=S)N(c2c(Cl)cccc2Cl)C(=O)C1c1ccccc1` (configuration not stated), the Change in the assay with Rattus norvegicus [1] is 39%; with Rattus norvegicus [2], 25%; in the assay on Rattus norvegicus [3], 18%.

In the case of `CCN1CC(=O)N(c2cc(Cl)ccc2OC)C1=S`, the values for the Change in the assay with Rattus norvegicus [1], in the assay with Rattus norvegicus [2] and in the assay on Rattus norvegicus [3] were 39%, 51% and 24%, respectively.

As to `CCN1CC(=O)N(CCc2ccc(F)cc2)C1=S`, the Change with Rattus norvegicus [1] is 49%; with Rattus norvegicus [2], -17%; in the assay on Rattus norvegicus [3], -8.8%.

Consider `CCN1CCC(=O)N(c2cc(Cl)ccc2C)C1=S`, for which the results for the Change in the assay on Rattus norvegicus [1], in the assay with Rattus norvegicus [2] and in the assay with Rattus norvegicus [3] were 76%, 44% and 53%, respectively.

`CCN1CCCC(=O)N(c2ccc(Cl)cc2C)C1=S`: the figures for the Change in the assay on Rattus norvegicus [1], in the assay on Rattus norvegicus [2] and in the assay with Rattus norvegicus [3] were 15%, -15% and 58.8%, respectively.

For the compound `CN1CC(=O)N(Cc2ccccc2Cl)C1=S`, the Change with Rattus norvegicus [1] was determined as 23%; in the assay with Rattus norvegicus [2] it was 11%; in the assay on Rattus norvegicus [3], 14%.

With `CCN1CC(=O)N(C2CCCCC2)C1=S`, the Change in the assay with Rattus norvegicus [1] is recorded as 5.4%; in the assay on Rattus norvegicus [2], 28%; in the assay with Rattus norvegicus [3], -7.4%.

As to `CCN1CC(=O)N(c2ccc(N(C)C)cc2)C1=S`, the Change in the assay with Rattus norvegicus [1] was 49%; with Rattus norvegicus [2], -41%; in the assay on Rattus norvegicus [3] it was 123%.

For `CCN1CC(=O)N(c2cc(Cl)ccc2C)/C1=N/C#N`, the values for the Change in the assay with Rattus norvegicus [1], in the assay on Rattus norvegicus [2] and in the assay with Rattus norvegicus [3] were 17%, -25% and 15%, respectively.

In the case of `CCN1CC(=O)N(c2cc(C)c(C)cc2C)C1=S`, the Change in the assay with Rattus norvegicus [1] is 112%; in the assay with Rattus norvegicus [2] it was -11%; in the assay on Rattus norvegicus [3] it was 39%.

Turning to `Cc1ccc(Cl)cc1N1C(=O)CN(C)C1=O`, the Change with Rattus norvegicus [1] is -8%; with Rattus norvegicus [2], -7%; in the assay on Rattus norvegicus [3], 37%.

`CN1CC(=O)N(CCCCc2ccccc2)C1=S`: the Change was -21% in the assay with Rattus norvegicus [1], 41% in the assay on Rattus norvegicus [2] and -4.3% in the assay with Rattus norvegicus [3].

As for `CCc1cccc(C)c1N1C(=O)CCN(CC)C1=S`, the figures for the Change with Rattus norvegicus [1], in the assay on Rattus norvegicus [2] and with Rattus norvegicus [3] were 60%, 2% and 52%, respectively.

On to `CCN1CC(=O)N(c2ccc3ccccc3c2)C1=S`, for which the Change in the assay on Rattus norvegicus [1] is on record as 65%; in the assay on Rattus norvegicus [2], -33%; in the assay on Rattus norvegicus [3], -18.1%.

As for `CCN1CCCC(=O)N(c2cc(Cl)ccc2C)C1=S`, the Change in the assay on Rattus norvegicus [1] is 50%; with Rattus norvegicus [2], 14%; with Rattus norvegicus [3], 7%.

Turning to `CN1CC(=O)N(CCN2CCCCC2)C1=S`, the Change in the assay on Rattus norvegicus [1] was -40%; in the assay on Rattus norvegicus [2], 33%; with Rattus norvegicus [3] it was -3.3%.

As for `CCN1CC(=O)N(c2ccc(F)cc2)C1=S`, the Change is recorded as 59% in the assay with Rattus norvegicus [1], -18% with Rattus norvegicus [2] and 78% in the assay on Rattus norvegicus [3].

With `CCN1C(=S)N(c2ccc(F)cc2)C(=O)C1c1ccccc1` (configuration not stated), the Change with Rattus norvegicus [1] is 67%; with Rattus norvegicus [2], 35%; with Rattus norvegicus [3] it was 31%.

For the compound `CCN1C(=S)N(c2c(C)cccc2Cl)C(=O)C1(C)C`, the values for the Change with Rattus norvegicus [1], in the assay on Rattus norvegicus [2] and in the assay with Rattus norvegicus [3] were -5%, -22% and 16%, respectively.

As to `Cc1ccc(CCN2C(=O)CN(C)C2=S)cc1`, the results for the Change in the assay on Rattus norvegicus [1], in the assay on Rattus norvegicus [2] and in the assay with Rattus norvegicus [3] were -26.6%, 27% and -11%, respectively.

In the case of `CCN1CCC(=O)N(c2c(Cl)cccc2Cl)C1=S`, the figures for the Change in the assay with Rattus norvegicus [1], in the assay with Rattus norvegicus [2] and with Rattus norvegicus [3] were 16%, -6% and 42%, respectively.

Consider `CCN1CC(=O)N(c2ccccc2SC)C1=S`, for which the figures for the Change in the assay with Rattus norvegicus [1], in the assay on Rattus norvegicus [2] and with Rattus norvegicus [3] were 60%, -8% and 13%, respectively.

Regarding `CCN1CCC(=O)N(c2ccc(C)cc2C)C1=S`, the Change with Rattus norvegicus [1] is listed as -3%; in the assay on Rattus norvegicus [2], 2%; with Rattus norvegicus [3], 27%.

Consider `COC(=O)CCN1CC(=O)N(c2ccc(Cl)cc2C)C1=S`, for which the Change in the assay on Rattus norvegicus [1] was 27%; with Rattus norvegicus [2], -32%; in the assay on Rattus norvegicus [3], 14%.

For the compound `CN1CC(=O)N(C(c2ccccc2)c2ccccc2)C1=S`, the Change is 57% in the assay on Rattus norvegicus [1], 92% with Rattus norvegicus [2] and 3.4% with Rattus norvegicus [3].

Regarding `CCN1CC(=O)N(CCc2ccccc2)C1=S`, the results for the Change in the assay on Rattus norvegicus [1], in the assay on Rattus norvegicus [2] and with Rattus norvegicus [3] were 30%, 6% and -14%, respectively.

As to `CCN1C(=S)N(c2cc(Cl)ccc2C)C(=O)C1c1ccccc1` (configuration not stated), the Change in the assay on Rattus norvegicus [1] is given as 187%; in the assay with Rattus norvegicus [2], 76%; in the assay with Rattus norvegicus [3], 60%.

Turning to `CN1CC(=O)N(c2ccccc2)C1=S`, the Change is 66% in the assay on Rattus norvegicus [1], 10% in the assay on Rattus norvegicus [2] and 25% in the assay on Rattus norvegicus [3].

Consider `CCN1C(=O)C(=O)N(c2ccc(F)cc2)C1=S`, for which the values for the Change with Rattus norvegicus [1], in the assay with Rattus norvegicus [2] and in the assay with Rattus norvegicus [3] were 23%, -48% and 44%, respectively.

Take `CCN1C(=S)N(c2cc(Cl)ccc2C)C(=O)C1(C)C`: the Change in the assay on Rattus norvegicus [1] is on record as -9%; with Rattus norvegicus [2], 15%; in the assay on Rattus norvegicus [3] it was 0%.

Take `CCN1C(=O)C(=O)N(c2cc(Cl)ccc2C)C1=S`: the Change is given as 87.6% in the assay on Rattus norvegicus [4]; 123.4% with Rattus norvegicus [5]; 242% in the assay on Rattus norvegicus [1]; -22% with Rattus norvegicus [2]; 32% in the assay with Rattus norvegicus [3]; 71.9% in the assay on Rattus norvegicus [7]. In addition, in the assay with Rattus norvegicus [8], the Change was 67.3%.

(Values after ChEMBL document CHEMBL1148398, “Design, synthesis, and biological evaluation of thio-containing compounds with serum HDL-cholesterol-elevating properties” (2004).)
